ChEMBL document CHEMBL4145598, “Discovery and Development of 8-Substituted Cycloberberine Derivatives as Novel Antibacterial Agents against MRSA” (ACS Med Chem Lett, 2018)

What was measured:
Assay type in all cases: functional
Staphylococcus aureus [1] = test: Antimicrobial activity against vancomycin-intermediate Staphylococcus aureus ATCC 700698 after 18 hrs by agar dilution assay; conditions: ATCC 700698, 18 h
Method in brief: (§1)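 MICs in μg/mL against drug-resistant S. aureus (MRSA/VISA) by standard methods, with levofloxacin as the reference drug. ATCC strains were used.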

Staphylococcus aureus [2] = test: Antimicrobial activity against methicillin-resistant Staphylococcus aureus isolate 13-18 after 18 hrs by agar dilution assay; conditions: isolate 13-18, 18 h
Method in brief: (§2)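 Drug-resistant S. aureus (MRSA/VISA) panel. It includes ATCC reference strains and clinical isolates from patients in Chinese hospitals. MIC was determined by standard methods and reported in μg/mL, with levofloxacin as the reference drug.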

Staphylococcus aureus [3] = test: Antimicrobial activity against methicillin-resistant Staphylococcus aureus isolate 12-16 after 18 hrs by agar dilution assay; conditions: isolate 12-16, 18 h; method in brief: as §2
Staphylococcus aureus [4] = test: Antimicrobial activity against methicillin-resistant Staphylococcus aureus isolate 12-13 after 18 hrs by agar dilution assay; conditions: isolate 12-13, 18 h; method in brief: as §2
Staphylococcus aureus [5] = test: Antimicrobial activity against methicillin-resistant Staphylococcus aureus isolate 13-23 after 18 hrs by agar dilution assay; conditions: isolate 13-23, 18 h; method in brief: as §2
Staphylococcus hominis = test: Antimicrobial activity against Staphylococcus hominis ATCC 35982 after 18 hrs by agar dilution assay; conditions: ATCC 35982, 18 h
[6] = test system: Staphylococcus epidermidis; test: Antimicrobial activity against methicillin-sensitive Staphylococcus epidermidis isolate 13-1 after 18 hrs by agar dilution assay; conditions: isolate 13-1, 18 h
Staphylococcus aureus [7] = test: Antimicrobial activity against vancomycin-intermediate Staphylococcus aureus ATCC 700699 after 18 hrs by agar dilution assay; conditions: ATCC 700699, 18 h; method in brief: as §1
Staphylococcus aureus [8] = test: Antimicrobial activity against methicillin-sensitive Staphylococcus aureus isolate 13-19 after 18 hrs by agar dilution assay; conditions: isolate 13-19, 18 h
Staphylococcus aureus [9] = test: Antimicrobial activity against methicillin-resistant Staphylococcus aureus isolate 12-3 after 18 hrs by agar dilution assay; conditions: isolate 12-3, 18 h; method in brief: as §2
[10] = test system: Staphylococcus saprophyticus; test: Antimicrobial activity against Staphylococcus saprophyticus ATCC 15305 after 18 hrs by agar dilution assay; conditions: ATCC 15305, 18 h
Staphylococcus aureus [11] = test: Antimicrobial activity against methicillin-resistant Staphylococcus aureus ATCC 33591 after 18 hrs by agar dilution assay; conditions: ATCC 33591, 18 h; method in brief: as §2
Staphylococcus aureus [12] = test: Antimicrobial activity against methicillin-resistant Staphylococcus aureus isolate 12-8 after 18 hrs by agar dilution assay; conditions: isolate 12-8, 18 h; method in brief: as §2
Staphylococcus aureus [13] = test: Antimicrobial activity against methicillin-sensitive Staphylococcus aureus isolate 13-20 after 18 hrs by agar dilution assay; conditions: isolate 13-20, 18 h
Staphylococcus aureus [14] = test: Antimicrobial activity against methicillin-sensitive Staphylococcus aureus ATCC 29213 after 18 hrs by agar dilution assay; conditions: ATCC 29213, 18 h
Staphylococcus aureus [15] = test: Antimicrobial activity against methicillin-sensitive Staphylococcus aureus isolate 13-21 after 18 hrs by agar dilution assay; conditions: isolate 13-21, 18 h
[16] = test system: Staphylococcus epidermidis; test: Antimicrobial activity against methicillin-sensitive Staphylococcus epidermidis ATCC 12228 after 18 hrs by agar dilution assay; conditions: ATCC 12228, 18 h
Staphylococcus aureus [17] = test: Antimicrobial activity against methicillin-sensitive Staphylococcus aureus isolate 15 after 18 hrs by agar dilution assay; conditions: isolate 15, 18 h
Staphylococcus aureus [18] = test: Antimicrobial activity against methicillin-resistant Staphylococcus aureus ATCC-BAA-1708 after 18 hrs by agar dilution assay; conditions: ATCC-BAA-1708, 18 h; method in brief: as §2
Staphylococcus aureus [19] = test: Antimicrobial activity against methicillin-sensitive Staphylococcus aureus isolate 13-17 after 18 hrs by agar dilution assay; conditions: isolate 13-17, 18 h

| Compound | MIC (Staphylococcus aureus [1]) [µg/mL] | MIC (Staphylococcus aureus [2]) [µg/mL] | MIC (Staphylococcus aureus [3]) [µg/mL] | MIC (Staphylococcus aureus [4]) [µg/mL] | MIC (Staphylococcus aureus [5]) [µg/mL] | MIC (Staphylococcus hominis) [µg/mL] | MIC [6] [µg/mL] | MIC (Staphylococcus aureus [7]) [µg/mL] | MIC (Staphylococcus aureus [8]) [µg/mL] | MIC (Staphylococcus aureus [9]) [µg/mL] | MIC [10] [µg/mL] | MIC (Staphylococcus aureus [11]) [µg/mL] | MIC (Staphylococcus aureus [12]) [µg/mL] | MIC (Staphylococcus aureus [13]) [µg/mL] | MIC (Staphylococcus aureus [14]) [µg/mL] | MIC (Staphylococcus aureus [15]) [µg/mL] | MIC [16] [µg/mL] | MIC (Staphylococcus aureus [17]) [µg/mL] | MIC (Staphylococcus aureus [18]) [µg/mL] | MIC (Staphylococcus aureus [19]) [µg/mL] |
| --- | --- | --- | --- | --- | --- | --- | --- | --- | --- | --- | --- | --- | --- | --- | --- | --- | --- | --- | --- | --- |
| COc1ccc2c(c[n+]3c4c2ccc2c5c(cc(c24)CC3)OCO5)c1NCc1ccco1.[Cl-] | > 64 | 64 | 64 | 32 | 64 | 32 | 64 | > 64 | 16 | 32 | 32 | 64 | 64 | 32 | 32 | 32 | 32 | 32 | > 64 | 32 |
| COc1ccc2c(c[n+]3c4c2ccc2c5c(cc(c24)CC3)OCO5)c1OCC(=O)c1cccc(OC(F)(F)F)c1.[Br-] | > 64 | 16 | 16 | 32 | 16 | 32 | 32 | > 64 | 16 | 16 | 16 | 16 | 8 | 16 | 32 | 16 | 16 | 16 | 64 | 16 |
| COc1ccc2c(c[n+]3c4c2ccc2c5c(cc(c24)CC3)OCO5)c1OCC(=O)C1CC1.[Br-] | > 64 | > 64 | > 64 | > 64 | > 64 | > 64 | > 64 | > 64 | > 64 | > 64 | > 64 | > 64 | > 64 | > 64 | > 64 | > 64 | > 64 | > 64 | > 64 | > 64 |
| COc1ccc2c(c[n+]3c4c2ccc2c5c(cc(c24)CC3)OCO5)c1N.[Cl-] | 64 | 8 | 4 | 4 | 8 | 8 | 8 | 4 | 8 | 8 | 8 | 4 | 4 | 4 | 4 | 8 | 8 | 4 | 4 | 4 |
| COc1ccc2c(c[n+]3c4c2ccc2c5c(cc(c24)CC3)OCO5)c1OCC(=O)c1ccccc1OC(F)(F)F.[Br-] | > 64 | 8 | 4 | 4 | 8 | 4 | 16 | > 64 | 8 | 16 | 4 | 8 | 8 | 8 | 8 | 8 | 4 | 16 | 32 | 8 |
| COc1ccc2c(c[n+]3c4c2ccc2c5c(cc(c24)CC3)OCO5)c1NC(=O)CC1CCCC1.[Cl-] | 64 | 8 | 8 | 16 | 8 | 8 | 8 | 4 | 8 | 8 | 32 | 8 | 8 | 8 | 8 | 8 | 8 | 8 | 4 | 8 |
| COc1ccc2c(c[n+]3c4c2ccc2c5c(cc(c24)CC3)OCO5)c1NCc1ccccc1.[Cl-] | 32 | 64 | 64 | 64 | 64 | 8 | 64 | > 64 | 64 | 64 | 8 | 64 | 64 | 64 | 64 | 64 | 8 | 64 | 64 | 64 |
| COc1ccc2c(c[n+]3c4c2ccc2c5c(cc(c24)CC3)OCO5)c1O.[Cl-] | 0.5 | 0.25 | 0.5 | 1 | 0.25 | 0.5 | 0.5 | 0.25 | 0.5 | 0.25 | > 64 | 0.25 | 0.5 | 0.25 | 0.25 | 0.5 | 0.5 | 4 | 0.5 | 0.25 |
| COc1ccc2c(c[n+]3c4c2ccc2c5c(cc(c24)CC3)OCO5)c1NC(=O)c1c(C)noc1C.[Cl-] | > 64 | > 64 | > 64 | > 64 | > 64 | > 64 | > 64 | > 64 | > 64 | > 64 | > 64 | > 64 | > 64 | > 64 | > 64 | > 64 | > 64 | > 64 | > 64 | > 64 |
| COc1ccc2c(c[n+]3c4c2ccc2c5c(cc(c24)CC3)OCO5)c1OCC(=O)C(C)(C)C.[Br-] | > 64 | 32 | 32 | 32 | 32 | 16 | 32 | > 64 | 32 | 32 | 32 | 32 | 64 | 32 | 32 | 32 | 32 | 64 | 32 | 32 |
| COc1ccc2c(c[n+]3c4c2ccc2c5c(cc(c24)CC3)OCO5)c1NC(=O)c1ccccn1.[Cl-] | > 64 | > 64 | > 64 | > 64 | > 64 | > 64 | > 64 | > 64 | > 64 | > 64 | > 64 | > 64 | > 64 | > 64 | > 64 | > 64 | > 64 | > 64 | > 64 | > 64 |
| CCC(=O)COc1c(OC)ccc2c1c[n+]1c3c2ccc2c4c(cc(c23)CC1)OCO4.[Br-] | > 64 | > 64 | > 64 | > 64 | > 64 | > 64 | > 64 | > 64 | > 64 | > 64 | > 64 | > 64 | > 64 | > 64 | > 64 | > 64 | > 64 | > 64 | > 64 | > 64 |
| COc1ccc(C(=O)COc2c(OC)ccc3c2c[n+]2c4c3ccc3c5c(cc(c34)CC2)OCO5)cc1C(F)(F)F.[Br-] | > 64 | 8 | 8 | 4 | 4 | 4 | 8 | > 64 | 4 | 4 | 4 | 4 | 8 | 4 | 4 | 8 | 4 | 4 | 16 | 4 |
| COc1ccc2c(c[n+]3c4c2ccc2c5c(cc(c24)CC3)OCO5)c1OCC(=O)c1ccc(C)cc1.[Br-] | > 64 | 4 | 4 | 4 | 4 | 4 | 8 | > 64 | 4 | 4 | 4 | 4 | 8 | 8 | 4 | 4 | 2 | 8 | 8 | 4 |
